Bioassay records deposited in PubChem by several laboratories.
TLR4-MyD88 BLA – blocks binding of human TLR4 to MyD88; O00206+Q99836; inhibition, % at 8.4 µM; AID 861; hit rate 0.18% among 200,000; HeLa CL3-4 TLR4/MyD88 BLA complementation, FRET ratio; in the data active means inhibition above about 25%
TLR9-MyD88 block – TLR9-MyD88 interaction inhibition; Q9NR96+Q99836; hit rate 0.21% among 340,000; AID 504734; inhibition, % at 4.98 µM; CHO BLA complementation TLR9-MyD88, CCF4 FRET ratio;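 active means inhibition above the mean over all tested compounds plus 3 SD, cut at about 21% in these data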
SR-BI uptake up – SR-BI HDL lipid transfer activation. CHO ldlA[mSR-BI] cells, DiI-HDL uptake fluorescence, 3 h; 100 = double the neutral-control signal. activation, % at 12.5 µM. hit rate 0.096% among 320,000. AID 504775;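 active means mean replicate activation of at least 60% and every replicate at or above 60%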
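Test system: SR-BI-overexpressing, LDLR-lacking CHO cells. Measured by: DiI fluorescence, bottom read. Medium: Ham's F12 with 0.5% BSA, HEPES 25 mM, pH 7.4. Timing: 3 h uptake period with compound, 37 °C.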
NOD2 RIPK2 PPI – blocks binding of human NOD2 to RIPK2; hit rate 0.38% among 360,000; inhibition, % at 4.98 µM; CHO BLA complementation NOD2-RIPK2, CCF4 ratio; O43353; in the data active means inhibition above about 21%
Target sequence (O43353 whole entry, looked up): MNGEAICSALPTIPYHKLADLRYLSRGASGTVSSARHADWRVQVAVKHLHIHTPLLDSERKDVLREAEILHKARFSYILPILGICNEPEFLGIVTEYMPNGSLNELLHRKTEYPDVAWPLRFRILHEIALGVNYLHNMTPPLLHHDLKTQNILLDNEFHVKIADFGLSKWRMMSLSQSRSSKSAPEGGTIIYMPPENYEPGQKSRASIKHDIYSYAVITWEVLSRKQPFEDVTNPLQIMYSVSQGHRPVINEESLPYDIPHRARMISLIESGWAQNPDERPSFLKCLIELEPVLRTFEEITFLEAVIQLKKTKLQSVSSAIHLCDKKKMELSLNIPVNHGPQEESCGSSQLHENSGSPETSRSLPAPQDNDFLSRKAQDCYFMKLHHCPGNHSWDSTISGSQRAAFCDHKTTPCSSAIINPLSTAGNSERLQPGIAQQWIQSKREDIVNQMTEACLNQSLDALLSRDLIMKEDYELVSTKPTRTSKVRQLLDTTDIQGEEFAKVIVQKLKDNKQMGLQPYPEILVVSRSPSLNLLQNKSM
Hep lipid drop – hepatic lipid droplet formation modulation; hit rate 0.4% among 240,000; inhibition, % at 6.5 µM; AML12 mouse hepatocytes, oleate lipid droplets, BODIPY imaging;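 active means lipid droplet intensity inhibited by at least 50%, with more than 500 cells counted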
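Test system: AML12 mouse liver cells; schedule: overnight exposure; technique: high-content imaging of BODIPY-stained droplets and DAPI nuclei; read-out: % inhibition of corrected integrated BODIPY droplet signal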
SR-BI DiI inh – mouse SR-BI HDL lipid transfer inhibition; Q61009; hit rate 0.96% among 320,000; ldlA[mSR-BI] CHO cells, DiI-HDL uptake fluorescence, 3 h; inhibition, % at 12.5 µM;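 active means mean replicate inhibition of at least 70% and a set share of replicates each scoring 70 or more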
Of the large screens only hits and unclear results are named; the others gave an inactive call. In the library only some 1.6% were active in any assay of this set; here they are far more common.

CCOc1cc(-c2nc(-c3ccccc3OC)no2)cc(OCC)c1OCC	SR-BI DiI inh 80.3
COCCn1nnnc1C(c1cccs1)N1CCN(c2ccccc2)CC1 (stereo unspecified)	SR-BI DiI inh 83 (no result: Hep lipid drop)
Cc1c(C(=O)Nc2ccc(Nc3ccccc3)cc2)cccc1[N+](=O)[O-]	none (no result: TLR4-MyD88 BLA)
Cc1nnc(N2CCC(C(=O)NC3CCC(C)CC3)CC2)c2nn(-c3ccc(Cl)cc3)c(C)c12 (stereo unspecified)	SR-BI DiI inh 88 (no result: TLR4-MyD88 BLA)
Cc1ccc(-c2cc(C(=O)N/N=C/c3c(C)nn(C)c3C)c3ccccc3n2)cc1C	SR-BI DiI inh 86 (no result: Hep lipid drop)
CC(OC(=O)c1ccc(O)cc1)C(=O)Nc1cc(C(F)(F)F)ccc1Cl (stereo unspecified)	none (no result: TLR4-MyD88 BLA)
Cc1c(C(=O)Nc2ccc(F)cc2)oc2ccc(S(=O)(=O)N3CCCC3)cc12	none
O=C(N/N=C/c1c(O)ccc2ccccc12)c1cccnc1	none (no result: TLR4-MyD88 BLA)
COc1ccccc1NC(=O)Cn1cc(C(=O)C(=O)N2CCOCC2)c2ccccc21	none (no result: TLR4-MyD88 BLA)
COc1cc(/C=N/n2c(C)nc3ccccc3c2=O)ccc1O	SR-BI uptake up 507 (no result: TLR4-MyD88 BLA)
COc1cc(/C=N/NC(=O)c2cnn3c(C)cc(-c4ccccc4)nc23)ccc1O	SR-BI DiI inh 77.4 (no result: Hep lipid drop)
CCOC(=O)CSc1nc(N2CCOCC2)c2c(c1C#N)CC(C)(C)OC2	SR-BI uptake up 416 (no result: TLR4-MyD88 BLA, Hep lipid drop)
Cc1ccccc1Oc1nnc(-c2cccs2)c2ccccc12	none
COCCn1nnnc1C(c1ccccc1)N1CCN(c2ccccc2)CC1 (stereo unspecified)	none
O=C(Nc1cc(Cl)cc(Cl)c1)c1cccc(OC(F)F)c1	SR-BI DiI inh 73.9
O=[N+]([O-])c1ccc(S(=O)(=O)c2cccc(C(F)(F)F)c2)nc1	NOD2 RIPK2 PPI 78.7 (no result: TLR4-MyD88 BLA, Hep lipid drop)
Cn1cccc1C1C=C(c2ccc(C(C)(C)C)cc2)Nc2ncnn21 (stereo unspecified)	none (no result: TLR4-MyD88 BLA, Hep lipid drop)
COc1ccc2c(c1)c(CC(=O)NCc1cc([N+](=O)[O-])ccc1O)c(C)n2C(=O)c1ccc(Cl)cc1	none (no result: TLR4-MyD88 BLA)
N#Cc1ccc(NC(=O)Nc2ccc(Oc3ccc(NC(=O)Nc4ccc(C#N)cc4)cc3)cc2)cc1	SR-BI DiI inh 87 (no result: TLR4-MyD88 BLA)
CCn1c2ccccc2c2cc(NC(=O)c3ccco3)ccc21	SR-BI DiI inh 82
Cn1cnc(NCc2ccccc2)c1[N+](=O)[O-]	none (no result: TLR4-MyD88 BLA, TLR9-MyD88 block)
COc1ccc(C(=O)Nc2ccc(N3CCN(C(=O)C(C)C)CC3)cc2)cc1[N+](=O)[O-]	none
CCOc1ccc2ccccc2c1/C=N\NC(=O)c1ccc([N+](=O)[O-])cc1	SR-BI DiI inh 78.4 (no result: TLR4-MyD88 BLA)
CC(=O)Nc1ccc(NC(=O)c2cc(=O)c3cc(C)c(C)cc3o2)cc1	SR-BI DiI inh 71.9 (no result: TLR4-MyD88 BLA, Hep lipid drop)
COC(=O)c1c(NC(=O)c2ccccc2)sc2c1CC(C)(C)OC2	SR-BI DiI inh 73
C/C(CCc1ccc2c(c1)OCO2)=N\N=C1\NC(=O)CC(C(=O)Nc2ccccc2F)S1 (stereo unspecified)	SR-BI DiI inh 73
O=C(Nc1sc2c(c1-c1nc3ccccc3[nH]1)CCCC2)C1CCCC1	SR-BI DiI inh 89.1 (no result: Hep lipid drop)
COC(=O)[C@H](Cc1c[nH]c2ccccc12)NC(=O)Cc1c[nH]c2ccccc12	none (no result: TLR4-MyD88 BLA)
Cc1nc2cccc(C(=O)NCc3ccccc3)c2o1	none (no result: Hep lipid drop)
CC(=O)c1c(C)[nH]c(C(=O)Nc2ccc(Cl)c(S(=O)(=O)N(C)C)c2)c1C	SR-BI DiI inh 82
CC1CCN(S(=O)(=O)c2ccc(NC(=O)c3ccncc3)cc2)CC1	none (no result: TLR4-MyD88 BLA)
COc1ccc(CN2CCNC(=O)C2CC(=O)N(C)Cc2ccon2)c(OC)c1 (stereo unspecified)	none
COc1cccc(C(=O)N=c2sc3c(C)ccc(OC)c3n2C)c1	SR-BI DiI inh 81 (no result: TLR4-MyD88 BLA)
CCOCCCNC(=O)/C(C#N)=C/c1ccc(-c2ccc(S(=O)(=O)N3CCOCC3)cc2)o1	none
Cc1nn(-c2ccccc2)c(N2CCCC2)c1/C=N/NC(=O)c1cc(-c2cccnc2)nc2ccccc12	SR-BI DiI inh 89
CC(=O)N1CCN(c2ccc(NC(=O)c3cccc(Cl)c3Cl)cc2)CC1	none (no result: TLR4-MyD88 BLA)
O=C(Nc1ccc(Cl)c(S(=O)(=O)N2CCOCC2)c1)c1ccc2c(c1)OCCO2	SR-BI DiI inh 72.4
COc1cc(C(=O)NC2CCCc3c2cnn3-c2ccccc2F)cc(OC)c1OC (stereo unspecified)	none (no result: TLR4-MyD88 BLA)
CC(=O)c1c(C)[nH]c(C(=O)Nc2cccc(S(=O)(=O)N(C)c3ccccc3)c2)c1C	SR-BI DiI inh 80
Cc1ccc(NC(=O)OCCN2CCN(Cc3ccccc3)CCC2=O)cc1	none
COC(=O)c1cc(C(=O)Nc2nc3ccccc3[nH]2)cc([N+](=O)[O-])c1	SR-BI DiI inh 79.8 (no result: TLR4-MyD88 BLA)
Cc1cccc(/C=C2\Sc3ccc(C(=O)NCC4CCCO4)cc3N(C)C2=O)c1 (stereo unspecified)	SR-BI DiI inh 92 (no result: TLR4-MyD88 BLA)
COc1ccccc1-n1c2nc3ccccc3nc2c2c(=O)n(-c3cc(C)cc(C)c3)cnc21	SR-BI DiI inh 79
CCOC(=O)c1[nH]c2ccccc2c1NC(=S)Nc1cccc(C)c1	none
COc1ccc(C(=O)CSC2=C(C#N)C3(CCCCC3)C(C#N)=C(N)N2)cc1	SR-BI DiI inh 72 (no result: Hep lipid drop)
CN(C)CCCNC(=O)/C=C/c1ccc2c(c1)OCO2	SR-BI uptake up 70
CCOC(=O)/C=C/c1ccc2c(c1)S(=O)(=O)N(c1cccc(OC)c1)[C@H]2CC(=O)OCC	SR-BI DiI inh 83 (no result: TLR4-MyD88 BLA, Hep lipid drop)
CCOc1ccc(C(=O)Nc2nnc(NC(=S)Nc3ccccc3)s2)cc1	SR-BI DiI inh 84.6
CCOc1cc(-c2nnc(-c3ccco3)o2)cc(OCC)c1OCC	SR-BI DiI inh 77.1
CN(C)C(=O)Cn1cc(S(=O)(=O)Cc2ccccc2)c2ccccc21	none (no result: TLR4-MyD88 BLA)
CC(C)COc1cccc(-c2cc(C(=O)N/N=C/c3ccncc3)c3ccccc3n2)c1	SR-BI DiI inh 79 (no result: TLR4-MyD88 BLA)
CC1CCC(C(C)C)C(OC(=O)C2=C3c4ccccc4S(=O)(=O)N3CC2)C1 (stereo unspecified)	SR-BI DiI inh 71
CCOC(=O)c1sc(=NC(=O)c2cc(OC)c(OC)c(OC)c2)n(C)c1C	SR-BI DiI inh 74 (no result: Hep lipid drop)
Cc1ccc(NC(=O)c2cc(=O)c3ccccc3o2)cc1S(=O)(=O)N1CCOCC1	none (no result: TLR4-MyD88 BLA)
Cc1cccc(C(=O)c2c(N)sc3c2CCC(C)C3)c1 (stereo unspecified)	SR-BI DiI inh 73.2
Cc1occc1C(=O)Nc1sc2c(c1C(N)=O)CCCCC2	SR-BI DiI inh 73
CC(CN1CCC(n2nccc2NC(=O)CCCc2ccccc2)CC1)c1ccccc1 (stereo unspecified)	none (no result: TLR4-MyD88 BLA)
Oc1c(Br)cc(Br)cc1/C=N/NC(=S)N[C@H]1CC2C=CC1C2 (stereo partly specified)	SR-BI DiI inh 78.2 (no result: TLR4-MyD88 BLA)
CCn1c(SCC(=O)N2CCCC2=O)nnc1-c1cccs1	SR-BI uptake up 96.4 (no result: TLR4-MyD88 BLA, Hep lipid drop)
O=C(CN(c1ccc(F)cc1)S(=O)(=O)c1ccccc1)NC1CCCCCC1	none (no result: TLR4-MyD88 BLA)
COc1ccc2c(c1)c(CC(=O)Nc1nnc(C3CC3)s1)c(C)n2C(=O)c1ccc(Cl)cc1	none (no result: TLR4-MyD88 BLA)
